Source: ChEMBL document CHEMBL4350999, “Enhanced tumor retention of NTSR1-targeted agents by employing a hydrophilic cysteine cathepsin inhibitor” (Eur J Med Chem, 2019)

Key:
[1] = Drug uptake in pancreas of SCID mouse xenografted with human HT-29 cells at 0.37 MBq/mouse, iv measured at 24 hrs using 177Lu labelled compound by gamma counter analysis; type: ADME, organism-based; details: in vivo
Summary of the method: (§1)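 Female SCID mice (5 weeks) bore s.c. flank xenografts of HT-29 cells (5 × 10^6 in Matrigel), used at about 80 mm3 (two weeks) and randomized. Each mouse received 10 μCi (0.37 MBq) of HPLC-purified 177Lu-conjugate via tail vein. Tissues were excised, weighed and gamma-counted, expressed as %ID/g; mean ± SD, n = 5.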

[2] = Drug uptake in small intestine of SCID mouse xenografted with human HT-29 cells at 0.37 MBq/mouse, iv measured at 72 hrs using 177Lu labelled compound by gamma counter analysis; type: ADME, organism-based; details: in vivo; summary of the method: as §1
[3] = Drug uptake in brain of SCID mouse xenografted with human HT-29 cells at 0.37 MBq/mouse, iv measured at 72 hrs using 177Lu labelled compound by gamma counter analysis; type: ADME, organism-based; details: in vivo; summary of the method: as §1
[4] = Drug uptake in heart of SCID mouse xenografted with human HT-29 cells at 0.37 MBq/mouse, iv measured at 24 hrs using 177Lu labelled compound by gamma counter analysis; type: ADME, organism-based; details: in vivo; summary of the method: as §1
[5] = Drug uptake in lung of SCID mouse xenografted with human HT-29 cells at 0.37 MBq/mouse, iv measured at 24 hrs using 177Lu labelled compound by gamma counter analysis; type: ADME, organism-based; details: in vivo; summary of the method: as §1
[6] = Drug uptake in lung of SCID mouse xenografted with human HT-29 cells at 0.37 MBq/mouse, iv measured at 72 hrs using 177Lu labelled compound by gamma counter analysis; type: ADME, organism-based; details: in vivo; summary of the method: as §1
[7] = Drug excretion in SCID mouse xenografted with human HT-29 cells at 0.37 MBq/mouse, iv measured at 24 hrs using 177Lu labelled compound by gamma counter analysis; type: ADME, organism-based; details: in vivo
Summary of the method: (§2)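 Female SCID mice bearing s.c. flank HT-29 xenografts (5 × 10^6 cells in Matrigel, ~80 mm3). Given 10 μCi (0.37 MBq) 177Lu conjugate i.v. by tail vein; groups sacrificed at 4, 24, 72 h. Tissues weighed and gamma-counted as %ID/g, excretion as %ID; n = 5, mean ± SD. Blocking arms: colchicine 1 mg/kg i.p. beforehand, or D-lysine 40 mg/kg co-injected.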

[8] = Drug uptake in stomach of SCID mouse xenografted with human HT-29 cells at 0.37 MBq/mouse, iv measured at 72 hrs using 177Lu labelled compound by gamma counter analysis; type: ADME, organism-based; details: in vivo
Summary of the method: (§3)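 Female SCID mice (5 weeks old) received s.c. flank HT-29 cells (5 × 10^6 in Matrigel). At ~80 mm3, two weeks later, mice were randomized and given 10 μCi (0.37 MBq) of purified 177Lu conjugate i.v. by tail vein. Mice were killed at 4, 24 or 72 h. Tissues were weighed and gamma counted as %ID/g, mean ± SD, n = 5. Tumor-to-tissue ratios were calculated.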

[9] = Drug uptake in spleen of SCID mouse xenografted with human HT-29 cells at 0.37 MBq/mouse, iv measured at 4 hrs using 177Lu labelled compound by gamma counter analysis; type: ADME, organism-based; details: in vivo; summary of the method: as §3
[10] = Drug uptake in blood of SCID mouse xenografted with human HT-29 cells at 0.37 MBq/mouse, iv measured at 24 hrs using 177Lu labelled compound by gamma counter analysis; type: ADME, organism-based; details: in vivo; summary of the method: as §2
[11] = Drug uptake in SCID mouse xenografted with human HT-29 cells assessed as tumour retention level at 0.37 MBq/mouse, iv measured at 4 hrs using 177Lu labelled compound by gamma counter analysis; type: ADME, organism-based; details: in vivo; summary of the method: as §2
[12] = Drug uptake in spleen of SCID mouse xenografted with human HT-29 cells at 0.37 MBq/mouse, iv measured at 72 hrs using 177Lu labelled compound by gamma counter analysis; type: ADME, organism-based; details: in vivo; summary of the method: as §3
[13] = Drug uptake in muscle of SCID mouse xenografted with human HT-29 cells at 0.37 MBq/mouse, iv measured at 4 hrs using 177Lu labelled compound by gamma counter analysis; type: ADME, organism-based, Muscle tissue; details: in vivo; summary of the method: as §1
[14] = Drug uptake in brain of SCID mouse xenografted with human HT-29 cells at 0.37 MBq/mouse, iv measured at 4 hrs using 177Lu labelled compound by gamma counter analysis; type: ADME, organism-based; details: in vivo; summary of the method: as §1
[15] = Drug uptake in pancreas of SCID mouse xenografted with human HT-29 cells at 0.37 MBq/mouse, iv measured at 4 hrs using 177Lu labelled compound by gamma counter analysis; type: ADME, organism-based; details: in vivo; summary of the method: as §1
[16] = Drug uptake in muscle of SCID mouse xenografted with human HT-29 cells at 0.37 MBq/mouse, iv measured at 24 hrs using 177Lu labelled compound by gamma counter analysis; type: ADME, organism-based, Muscle tissue; details: in vivo; summary of the method: as §1
[17] = Drug uptake in SCID mouse xenografted with human HT-29 cells assessed as tumour retention at 0.37 MBq/mouse, iv measured at 24 hrs using 177Lu labelled compound by gamma counter analysis; type: ADME, organism-based; details: in vivo; summary of the method: as §2
[18] = Drug uptake in kidney of SCID mouse xenografted with human HT-29 cells at 0.37 MBq/mouse, iv measured at 24 hrs using 177Lu labelled compound by gamma counter analysis; type: ADME, organism-based; details: in vivo; summary of the method: as §1
[19] = Drug uptake in bone of SCID mouse xenografted with human HT-29 cells at 0.37 MBq/mouse, iv measured at 4 hrs using 177Lu labelled compound by gamma counter analysis; type: ADME, organism-based, Bone element; details: in vivo; summary of the method: as §1
[20] = Drug uptake in lung of SCID mouse xenografted with human HT-29 cells at 0.37 MBq/mouse, iv measured at 4 hrs using 177Lu labelled compound by gamma counter analysis; type: ADME, organism-based; details: in vivo; summary of the method: as §1
[21] = Drug uptake in muscle of SCID mouse xenografted with human HT-29 cells at 0.37 MBq/mouse, iv measured at 72 hrs using 177Lu labelled compound by gamma counter analysis; type: ADME, organism-based, Muscle tissue; details: in vivo; summary of the method: as §1
[22] = Drug uptake in membrane of human HT-29 cells measured after 240 mins using 177Lu labelled compound by gamma counter method relative to control; type: ADME, cell-based; details: ht-29, 4 h
Summary of the method: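 HT-29 cells (~1 × 10^6 in 1 mL medium) were incubated with 177Lu-conjugate (100,000 cpm) at 37 °C and sampled at 15–240 min. After medium washes, surface-bound activity was stripped with pH 2.8 glycine-HCl/NaCl buffer, and the internalized fraction was taken from the 1% SDS lysate. Fractions were gamma-counted as % of total added activity; mean ± SD, n = 3.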

[23] = Drug uptake in small intestine of SCID mouse xenografted with human HT-29 cells at 0.37 MBq/mouse, iv measured at 24 hrs using 177Lu labelled compound by gamma counter analysis; type: ADME, organism-based; details: in vivo; summary of the method: as §1
[24] = Drug uptake in large intestine of SCID mouse xenografted with human HT-29 cells at 0.37 MBq/mouse, iv measured at 4 hrs using 177Lu labelled compound by gamma counter analysis; type: ADME, organism-based; details: in vivo; summary of the method: as §1
[25] = Drug uptake in bone of SCID mouse xenografted with human HT-29 cells at 0.37 MBq/mouse, iv measured at 24 hrs using 177Lu labelled compound by gamma counter analysis; type: ADME, organism-based, Bone element; details: in vivo; summary of the method: as §2
[26] = Drug uptake in stomach of SCID mouse xenografted with human HT-29 cells at 0.37 MBq/mouse, iv measured at 24 hrs using 177Lu labelled compound by gamma counter analysis; type: ADME, organism-based; details: in vivo; summary of the method: as §3
[27] = Drug uptake in pancreas of SCID mouse xenografted with human HT-29 cells at 0.37 MBq/mouse, iv measured at 72 hrs using 177Lu labelled compound by gamma counter analysis; type: ADME, organism-based; details: in vivo; summary of the method: as §1

Drug uptake [1] [% ID/g]	Drug uptake [2] [% ID/g]	Drug uptake [3] [% ID/g]	Drug uptake [4] [% ID/g]	Drug uptake [5] [% ID/g]	Drug uptake [6] [% ID/g]	Drug excretion [7] [%ID]	Drug uptake [8] [% ID/g]	Drug uptake [9] [% ID/g]	Drug uptake [11] [% ID/g]	Drug uptake [12] [% ID/g]	Drug uptake [13] [% ID/g]	Drug uptake [14] [% ID/g]	Drug uptake [15] [% ID/g]	Drug uptake [16] [% ID/g]	Drug uptake [17] [% ID/g]	Drug uptake [18] [% ID/g]	Drug uptake [19] [% ID/g]	Drug uptake [20] [% ID/g]	Drug uptake [21] [% ID/g]	SMILES	other results
0.6	4.3	0.02	0.9	6	5	35	0.8	16.1	7.8	17	0.53	0.09	0.89	0.35	10	62	1.6	4.5	0.15	Cc1cc(C)c(C(=O)OCC(=O)[C@H](CCCCNC(=O)CNC(=O)[C@@H](CO)NC(=O)[C@@H](CO)NC(=O)[C@@H](CO)NC(=O)Cn2cc(C[C@H](NC(=O)CN3CCN(CC(=O)O)CCN(CC(=O)O)CCN(CC(=O)O)CC3)C(=O)N[C@H](CO)C(=O)N[C@H](CO)C(=O)N[C@H](CO)C(=O)N[C@@H](CCCCN)C(=O)N3CCC[C@H]3C(=O)N(C)[C@@H](CCCNC(=N)N)C(=O)N[C@@H](CCCNC(=N)N)C(=O)N3CCC[C@H]3C(=O)N[C@@H](Cc3c(C)cc(O)cc3C)C(=O)N[C@H](C(=O)N[C@@H](CC(C)C)C(=O)O)C(C)(C)C)nn2)NC(=O)[C@H](Cc2ccccc2)NC(=O)OCc2ccccc2)c(C)c1	Drug uptake [10]: 0.17 % ID/g; Drug uptake [22]: 2%; Drug uptake [23]: 5.5 % ID/g; Drug uptake [24]: 2.9 % ID/g; Drug uptake [25]: 1.5 % ID/g; Drug uptake [26]: 0.9 % ID/g; Drug uptake [27]: 0.6 % ID/g
0.11	1.07	0.01	0.01	0.25	0.24	84.7	0.08	1	5.6	0.8	0.04	0.02	0.12	0.05	4.4	39	0.18	0.37	0.01	Cc1cc(O)cc(C)c1C[C@H](NC(=O)[C@@H]1CCCN1C(=O)[C@H](CCCNC(=N)N)NC(=O)[C@H](CCCNC(=N)N)N(C)C(=O)[C@@H]1CCCN1C(=O)[C@H](CCCCN)NC(=O)[C@@H](CO)NC(=O)[C@@H](CO)NC(=O)[C@@H](CO)NC(=O)[C@H](Cc1cn(CCNC(=O)[C@H](CCCNC(=N)N)NC(=O)[C@H](CC(C)C)NC(=O)CCC(=O)O)nn1)NC(=O)CN1CCN(CC(=O)O)CCN(CC(=O)O)CCN(CC(=O)O)CC1)C(=O)N[C@H](C(=O)N[C@@H](CC(C)C)C(=O)O)C(C)(C)C	Drug uptake [22]: Not Active; Drug uptake [23]: 1.9 % ID/g; Drug uptake [24]: 1 % ID/g; Drug uptake [25]: 0.15 % ID/g; Drug uptake [26]: 0.15 % ID/g; Drug uptake [27]: 0.08 % ID/g
0.77	3.2	0.01	0.6	2.2	1.2	56	0.51	19	8.4	18	0.44	0.11	0.84	0.38	5.1	55	2.6	4.3	0.12	Cc1cc(O)cc(C)c1C[C@H](NC(=O)[C@@H]1CCCN1C(=O)[C@H](CCCNC(=N)N)NC(=O)[C@H](CCCNC(=N)N)N(C)C(=O)[C@@H]1CCCN1C(=O)[C@H](CCCCN)NC(=O)[C@@H](CO)NC(=O)[C@@H](CO)NC(=O)[C@@H](CO)NC(=O)[C@H](Cc1cn(CC(=O)N[C@H](CO)C(=O)N[C@H](CO)C(=O)N[C@H](CO)C(=O)NCC(=O)NCCCC[C@H](NC(=O)[C@H](Cc2ccccc2)NC(=O)OCc2ccccc2)C(=O)NCCc2ccccc2)nn1)NC(=O)CN1CCN(CC(=O)O)CCN(CC(=O)O)CCN(CC(=O)O)CC1)C(=O)N[C@H](C(=O)N[C@@H](CC(C)C)C(=O)O)C(C)(C)C	Drug uptake [10]: 0.14 % ID/g; Drug uptake [23]: 5.6 % ID/g; Drug uptake [24]: 4 % ID/g; Drug uptake [25]: 1.8 % ID/g; Drug uptake [26]: 0.9 % ID/g; Drug uptake [27]: 0.68 % ID/g
0.18	2.3	0.02	0.08	0.45	0.3	69	0.21	1.4	6.4	1.9	0.09	0.01	0.19	0.04	6.2	80	0.8	0.53	0.03	Cc1cc(O)cc(C)c1C[C@H](NC(=O)[C@@H]1CCCN1C(=O)[C@H](CCCNC(=N)N)NC(=O)[C@H](CCCNC(=N)N)N(C)C(=O)[C@@H]1CCCN1C(=O)[C@H](CCCCN)NC(=O)[C@@H](CO)NC(=O)[C@@H](CO)NC(=O)[C@@H](CO)NC(=O)[C@H](Cc1cn(CCNC(=O)[C@H](CCCNC(=N)N)NC(=O)[C@H](CC(C)C)NC(=O)C2OC2C(=O)O)nn1)NC(=O)CN1CCN(CC(=O)O)CCN(CC(=O)O)CCN(CC(=O)O)CC1)C(=O)N[C@H](C(=O)N[C@@H](CC(C)C)C(=O)O)C(C)(C)C (stereo partly specified)	Drug uptake [10]: 0.01 % ID/g; Drug uptake [22]: Not Active; Drug uptake [23]: 3.2 % ID/g; Drug uptake [24]: 1.2 % ID/g; Drug uptake [25]: 1.1 % ID/g; Drug uptake [26]: 0.33 % ID/g; Drug uptake [27]: 0.15 % ID/g
